≈ marks a conversion by molar mass, not a printed value.
What was measured:
Type in all cases: functional
Vero [1] = experiment: Evaluation for antiviral activity against Coxsackie virus B4 in Vero cell cultures (Concentration required to reduce virus-induced cytopathogenicity by 50%); conditions: Chlorocebus sabaeus
How it was run: (§1)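 Vero cultures were infected with parainfluenza-3, reovirus-1, Sindbis, Coxsackie B4 or Semliki forest virus. Values are concentrations giving 50% reduction of virus-induced cytopathogenicity, or a microscopically detectable alteration of normal cell morphology for cytotoxicity. Each is the average of two separate experiments.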

Vero [2] = experiment: Evaluation in Vero cell cultures for cytotoxicity that is to cause microscopically detectable alteration of normal cell morphology; conditions: Chlorocebus sabaeus; how it was run: as §1
Influenza A virus = experiment: Concentration required to reduce influenza virus A (ishikawa) induced cytopathogenicity by 50%
How it was run: (§2)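 Influenza A and B virus replication in MDCK cultures. Antiviral value is the concentration giving 50% reduction of virus-induced cytopathogenicity. Cytotoxicity is the concentration causing a microscopically detectable change in normal cell morphology.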

Vero [3] = experiment: Evaluation for antiviral activity against reo virus-1 in Vero cell cultures (Concentration required to reduce virus-induced cytopathogenicity by 50%); conditions: Chlorocebus sabaeus; how it was run: as §1
[4] = Evaluation in PRK cell cultures for cytotoxicity that is to cause microscopically detectable alteration of normal cell morphology; conditions: Oryctolagus cuniculus
[5] = Evaluation for antiviral activity against vesicular stomatitis virus in primary rabbit kidney cell cultures(PRK) (Concentration required to reduce virus-induced cytopathogenicity by 50%); conditions: Oryctolagus cuniculus
[6] = Evaluated for antiviral activity against herpes simplex virus-1(KOS) in primary rabbit kidney cell cultures(PRK) (Concentration required to reduce virus-induced cytopathogenicity by 50%); conditions: Oryctolagus cuniculus
[7] = Evaluation for antiviral activity against herpes simplex virus-2(G) in primary rabbit kidney cell cultures(PRK) (Concentration required to reduce virus-induced cytopathogenicity by 50%); conditions: Oryctolagus cuniculus
HeLa [8] = experiment: Evaluation for antiviral activity against Coxsackie virus B4 in HeLa cell cultures (Concentration required to reduce virus-induced cytopathogenicity by 50%); conditions: Homo sapiens
How it was run: (§3)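 HeLa cultures were infected with respiratory syncytial, vesicular stomatitis, Coxsackie B4 or polio-1 virus. The antiviral end-point is 50% reduction of virus-induced cytopathogenicity. Cytotoxicity is the minimum concentration producing microscopically detectable alteration of normal cell morphology.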

Vero [9] = experiment: Evaluation for antiviral activity against parainfluenza-3 virus in Vero cell cultures (Concentration required to reduce virus-induced cytopathogenicity by 50%); conditions: Chlorocebus sabaeus; how it was run: as §1
HeLa [10] = experiment: Evaluation for antiviral activity against polio virus-1 in HeLa cell cultures (Concentration required to reduce virus-induced cytopathogenicity by 50%); conditions: Homo sapiens; how it was run: as §3
Vero [11] = experiment: Evaluation for antiviral activity against Sindbis virus in Vero cell cultures (Concentration required to reduce virus-induced cytopathogenicity by 50%); conditions: Chlorocebus sabaeus; how it was run: as §1
[12] = Evaluation for antiviral activity against vaccinia virus in primary rabbit kidney cell cultures(PRK) (Concentration required to reduce virus-induced cytopathogenicity by 50%); conditions: Oryctolagus cuniculus
HeLa [13] = experiment: Evaluation for antiviral activity against vesicular stomatitis virus in HeLa cell cultures (Concentration required to reduce virus-induced cytopathogenicity by 50%); conditions: Homo sapiens; how it was run: as §3
HeLa [14] = experiment: Evaluation in HeLa cell cultures for cytotoxicity that is to cause microscopically detectable alteration of normal cell morphology; conditions: Homo sapiens; how it was run: as §3
Vero [15] = experiment: Evaluation for antiviral activity against forest virus in Vero cell cultures (Concentration required to reduce virus-induced cytopathogenicity by 50%); conditions: Chlorocebus sabaeus; how it was run: as §1
Influenza B virus = experiment: Concentration required to reduce influenza virus B (singapore) induced cytopathogenicity by 50%; how it was run: as §2
MDCK = experiment: Compound was evaluated in MDCK cell cultures for cytotoxicity that is to cause microscopically detectable alteration of normal cell morphology; conditions: Canis lupus familiaris; how it was run: as §2
[16] = Evaluation for antiviral activity against herpes simplex virus-1(TK-) (B2006) in primary rabbit kidney cell cultures(PRK) (Concentration required to reduce virus-induced cytopathogenicity by 50%); conditions: Oryctolagus cuniculus
[17] = Evaluation for antiviral activity against herpes simplex virus-2(196) in primary rabbit kidney cell cultures(PRK) (Concentration required to reduce virus-induced cytopathogenicity by 50%); conditions: Oryctolagus cuniculus
[18] = Evaluation for antiviral activity against herpes simplex virus-2(Lyons) in primary rabbit kidney cell cultures(PRK) (Concentration required to reduce virus-induced cytopathogenicity by 50%); conditions: Oryctolagus cuniculus
MOLT-4F = experiment: Inhibitory effect on the proliferation of human T-lymphoblast cells (Molt-4F); conditions: read-out: ID50 (the source's name)
How it was run: (§4)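 Proliferation assay in murine leukemia L1210, human T-lymphoblast Molt-4F and human T-lymphocyte MT-4 cells. ID50 is the dose inhibiting tumor cell proliferation by 50%, expressed in μg/mL.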

[19] = Evaluation for antiviral activity against herpes simplex virus-1 (McIntyre) in primary rabbit kidney cell cultures(PRK) (Concentration required to reduce virus-induced cytopathogenicity by 50%); conditions: Oryctolagus cuniculus
L1210 = experiment: Inhibitory effect on the proliferation of murine leukemia cells (L1210); conditions: Mus musculus, read-out: ID50 (the source's name); how it was run: as §4
MT4 = experiment: Inhibitory effect on the proliferation of human T-lymphocyte (MT-4); conditions: read-out: ID50 (the source's name); how it was run: as §4
[20] = Evaluation for antiviral activity against herpes simplex virus-1(F) in primary rabbit kidney cell cultures(PRK) (Concentration required to reduce virus-induced cytopathogenicity by 50%); conditions: Oryctolagus cuniculus
HeLa [21] = experiment: Compound was evaluated for antiviral activity against respiratory syncitial virus (long) in HeLa cell cultures (Concentration required to reduce virus-induced cytopathogenicity by 50%); conditions: Homo sapiens; how it was run: as §3

Row | SMILES | MIC (Vero [1]) | MCC (Vero [2]) | MIC (Influenza A virus) | MIC (Vero [3]) | MCC [4] | MIC [5] | MIC [6] | MIC [7] | MIC (HeLa [8]) | MIC (Vero [9]) | MIC (HeLa [10]) | MIC (Vero [11]) | MIC [12] | MIC (HeLa [13]) | MCC (HeLa [14]) | MIC (Vero [15]) | MIC [16] | MIC [17] | MIC [18] | MIC [19] | also measured
1 | O[C@@H]1CSCON2CCc3c([nH]c4ccccc34)[C@@H]12 | > 40 µg/mL | > 100 µg/mL | > 1.6 µg/mL | > 40 µg/mL | > 100 µg/mL | > 100 µg/mL | > 100 µg/mL | > 100 µg/mL | > 40 µg/mL | > 40 µg/mL | > 100 µg/mL | 20 µg/mL (≈ 72.4 µM) | > 100 µg/mL | > 100 µg/mL | 100 µg/mL | > 40 µg/mL |  |  |  |  | MIC (Influenza B virus): > 1.6 µg/mL; MCC (MDCK): 3 µg/mL
2 | Cn1c2c(c3ccccc31)CCN1OCSC[C@@H](N)[C@@H]21 | 0.7 µg/mL (≈ 2.42 µM) | > 20 µg/mL |  | 1 µg/mL (≈ 3.46 µM) | > 40 µg/mL | 7 µg/mL (≈ 24.2 µM) | 3 µg/mL (≈ 10.4 µM) | 0.7 µg/mL (≈ 2.42 µM) | 7 µg/mL (≈ 24.2 µM) | 0.7 µg/mL (≈ 2.42 µM) | 2 µg/mL (≈ 6.91 µM) | 2 µg/mL (≈ 6.91 µM) | 1.5 µg/mL (≈ 5.18 µM) | 7 µg/mL (≈ 24.2 µM) | > 10 µg/mL | 2 µg/mL (≈ 6.91 µM) | 7 µg/mL (≈ 24.2 µM) | 1 µg/mL (≈ 3.46 µM) | 0.7 µg/mL (≈ 2.42 µM) | 0.7 µg/mL (≈ 2.42 µM) | IC50 (MOLT-4F): 0.37 µg/mL (≈ 1.28 µM); IC50 (L1210): 0.56 µg/mL (≈ 1.94 µM); IC50 (MT4): 0.69 µg/mL (≈ 2.38 µM); MIC [20]: 2 µg/mL (≈ 6.91 µM)
3 | Nc1nccc2c1ncn2[C@@H]1C[C@H](CO)[C@@H](O)[C@H]1O [3-DEAZAARISTEROMYCIN A] | 20 µg/mL (≈ 75.7 µM) | > 400 µg/mL |  | 2 µg/mL (≈ 7.57 µM) | > 400 µg/mL | 2 µg/mL (≈ 7.57 µM) | > 200 µg/mL | > 200 µg/mL | > 400 µg/mL | 2 µg/mL (≈ 7.57 µM) | > 400 µg/mL | 20 µg/mL (≈ 75.7 µM) | 0.7 µg/mL (≈ 2.65 µM) | 2 µg/mL (≈ 7.57 µM) | > 400 µg/mL | > 400 µg/mL | 150 µg/mL (≈ 568 µM) | > 200 µg/mL | > 200 µg/mL | > 200 µg/mL | MIC [20]: > 200 µg/mL
4 | N[C@H]1CSCON2CCc3c([nH]c4ccccc34)[C@@H]12 | 7 µg/mL (≈ 25.4 µM) | 40 µg/mL | 3 µg/mL (≈ 10.9 µM) | 20 µg/mL (≈ 72.6 µM) | > 10 µg/mL | 2 µg/mL (≈ 7.26 µM) | 2 µg/mL (≈ 7.26 µM) | 2 µg/mL (≈ 7.26 µM) | > 10 µg/mL | 7 µg/mL (≈ 25.4 µM) | > 10 µg/mL | 20 µg/mL (≈ 72.6 µM) | 2 µg/mL (≈ 7.26 µM) | 7 µg/mL (≈ 25.4 µM) | 40 µg/mL | 10 µg/mL (≈ 36.3 µM) | 7 µg/mL (≈ 25.4 µM) | 2 µg/mL (≈ 7.26 µM) | 2 µg/mL (≈ 7.26 µM) | 2 µg/mL (≈ 7.26 µM) | MIC (HeLa [21]): 3 µg/mL (≈ 10.9 µM); IC50 (MOLT-4F): 1.54 µg/mL (≈ 5.59 µM); IC50 (L1210): 1.24 µg/mL (≈ 4.5 µM); MIC [20]: 2 µg/mL (≈ 7.26 µM); MIC (Influenza B virus): 3 µg/mL (≈ 10.9 µM); MCC (MDCK): 40 µg/mL
5 | c1ccc2c3c([nH]c2c1)C1CCSCON1CC3 (configuration not stated) | > 10 µg/mL | > 40 µg/mL | > 40 µg/mL | > 10 µg/mL | > 200 µg/mL | > 100 µg/mL |  | > 100 µg/mL | > 10 µg/mL | > 10 µg/mL | > 10 µg/mL | > 10 µg/mL | > 100 µg/mL | > 10 µg/mL | > 40 µg/mL | > 10 µg/mL | > 100 µg/mL | > 100 µg/mL | > 100 µg/mL | > 100 µg/mL | MIC (HeLa [21]): > 8 µg/mL; IC50 (MOLT-4F): 18.3 µg/mL (≈ 70.3 µM); IC50 (L1210): 24.9 µg/mL (≈ 95.6 µM); IC50 (MT4): 96 µg/mL (≈ 369 µM); MIC (Influenza B virus): > 40 µg/mL; MCC (MDCK): 80 µg/mL
6 | Cn1c2c(c3ccccc31)CCN1OCSC[C@@H](N)[C@H]21 | > 10 µg/mL | > 40 µg/mL |  | > 10 µg/mL | 40 µg/mL | > 10 µg/mL | > 10 µg/mL |  | > 10 µg/mL | > 10 µg/mL | > 10 µg/mL | > 10 µg/mL | > 10 µg/mL | > 10 µg/mL | > 10 µg/mL | > 10 µg/mL |  |  | > 10 µg/mL |  | 
